Reference: ChEMBL document CHEMBL3526029, “Disposition and metabolism of GSK2251052 in humans: a novel boron-containing antibiotic” (Drug Metab Dispos, 2013)

Assays:
[1] = system: Plasma; assay: AUC (0 to t) in plasma of healthy human treated with [14C]GSK2251052 at 1500 mg, iv infusion for 1 hr as single dose; assay type: ADME, organism-based; conditions: in vivo
Summary of the method: (§1)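 Six fasted healthy men received 1500 mg [14C]GSK2251052 as a 1-h constant-rate i.v. infusion. K2EDTA plasma was sampled from predose to 72 h, with profiling samples added at 96, 144 and 336 h. Parent and M3 were measured by validated LC/MS/MS after methanol/formic acid precipitation with stable-label internal standards (range 5–10,000 ng/ml). Noncompartmental analysis used actual times, linear-up/log-down trapezoids and CL = dose/AUC(0-∞).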

[2] = system: Plasma; assay: AUC (0 to infinity) in plasma of healthy human treated with [14C]GSK2251052 at 1500 mg, iv infusion for 1 hr as single dose; assay type: ADME, organism-based; set-up: dose 1500 mg, route intravenous, time infinity; conditions: in vivo; summary of the method: as §1
[3] = system: Plasma; assay: Cmax in plasma of healthy human treated with [14C]GSK2251052 at 1500 mg, iv infusion for 1 hr as single dose; assay type: ADME, organism-based; set-up: dose 1500 mg, route intravenous; conditions: in vivo; summary of the method: as §1
[4] = Drug recovery in healthy human feces treated with [14C]GSK2251052 at 1500 mg, iv infusion for 1 hr as single dose after 0 to 120 hrs by HPLC method; conditions: in vivo
[5] = Drug recovery in cynomolgus monkey liver cytosol at pH 7.4 treated with [14C]GSK2251052 at 500 uM after 3 hrs by liquid scintillation counting in presence of NAD+; assay type: ADME, Macaca fascicularis; conditions: pH 7.4, 3 h
[6] = system: Plasma; assay: Half life in plasma of healthy human treated with [14C]GSK2251052 at 1500 mg, iv infusion for 1 hr as single dose; assay type: ADME, organism-based; conditions: in vivo
Summary of the method: (§2)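 Healthy men got a single 1500 mg [14C] dose by 1 h i.v. infusion. K2EDTA blood was sampled up to 336 h. Radioactivity in blood and plasma was measured by LSC, with AMS for plasma below LLQ. Parent and M3 were measured by LC/MS/MS (5–10,000 ng/ml range). Noncompartmental analysis used actual times, with t1/2 = ln2/λz and Tmax observed directly, timed from infusion start.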

[7] = Drug recovery in cynomolgus monkey liver S9 fraction at pH 8.8 treated with [14C]GSK2251052 at 500 uM after 3 hrs by liquid scintillation counting in presence of NAD+; assay type: ADME, subcellular, Macaca fascicularis; conditions: s9, pH 8.8, 3 h
[8] = system: Plasma; assay: Tmax in plasma of healthy human treated with [14C]GSK2251052 at 1500 mg, iv infusion for 1 hr as single dose; assay type: ADME, organism-based; conditions: in vivo; summary of the method: as §2
[9] = Drug metabolism in human liver cytosol assessed as ADH-mediated compound formation treated with GSK2251052 at 50 to 500 uM by spectrophotometry in presence of NAD+; assay type: ADME; conditions: TDE = time-dependent effect
[10] = Drug metabolism assessed as purified ADH (unknown origin)-mediated compound formation treated with GSK2251052 at 50 to 500 uM by spectrophotometry in presence of NAD+; assay type: ADME; conditions: human, TDE = time-dependent effect
[11] = Drug recovery in cynomolgus monkey liver cytosol at pH 8.4 treated with in presence of NAD+ [14C]GSK2251052 at 500 uM after 3 hrs by liquid scintillation counting; assay type: ADME, Macaca fascicularis; conditions: pH 8.4, 3 h
[12] = Drug recovery in cynomolgus monkey liver S9 fraction at pH 8.4 treated with [14C]GSK2251052 at 500 uM after 3 hrs by liquid scintillation counting in presence of NAD+; assay type: ADME, subcellular, Macaca fascicularis; conditions: s9, pH 8.4, 3 h
[13] = Drug recovery in cynomolgus monkey liver S9 fraction at pH 7.4 treated with [14C]GSK2251052 at 500 uM after 3 hrs by liquid scintillation counting in presence of NAD+; assay type: ADME, subcellular, Macaca fascicularis; conditions: s9, pH 7.4, 3 h
[14] = Drug recovery in cynomolgus monkey liver microsomes at pH 7.4 treated with [14C]GSK2251052 at 500 uM after 3 hrs by liquid scintillation counting in presence of NAD+; assay type: ADME, Macaca fascicularis; conditions: pH 7.4, 3 h
[15] = Drug recovery in healthy human feces treated with [14C]GSK2251052 at 1500 mg, iv infusion for 1 hr as single dose after 120 hrs by HPLC method; assay type: ADME, organism-based; conditions: in vivo
Summary of the method: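 Feces pooled over 0–120 h per subject by sample weight. About 1 g homogenate extracted twice with 4 volumes of acetonitrile:methanol:water:formic acid (50:25:25:1) under 20 min sonication. Extracts dried and reconstituted in water:methanol 90:10. Profiled by HPLC (Atlantis T3, ammonium acetate pH 4.5/methanol, 30°C) with fraction radiocounting and Orbitrap MS. Results given as % of dose, corrected for extraction recovery.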

[16] = system: Liver cytosol; assay: Drug metabolism in human liver cytosol assessed as compound formation treated with GSK2251052 at 50 to 500 uM after 3 hrs by spectrophotometry in presence of NAD+ and ADH inhibitor 4-MP; assay type: ADME
[17] = Drug recovery in healthy human urine treated with [14C]GSK2251052 at 1500 mg, iv infusion for 1 hr as single dose after 120 to 336 hrs by HPLC method; assay type: ADME, organism-based; conditions: in vivo
Summary of the method: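 Urine pooled by weight per subject over 0–120 h; 120–336 h pools from all subjects combined into one composite. Centrifuged at ~21,000g, then supernatant profiled by HPLC (Atlantis T3, ammonium acetate pH 4.5/methanol, 30°C) with radiochemical detection plus MS identification. Results are % of dose, corrected for centrifugation recovery measured by triplicate LSC.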

AUCt [1] [µg·h/mL] | AUC [2] [µg·h/mL] | Cmax [3] [µg/mL] | Drug recovery [4] [%] | Drug recovery [5] [%] | t1/2 [6] [h] | Drug recovery [7] [%] | Tmax [8] [h] | Drug metabolism [9] | Drug metabolism [10] | Drug recovery [11] [%] | Drug recovery [12] [%] | Drug recovery [13] [%] | Drug recovery [14] [%] | Drug recovery [15] [%] | Drug metabolism [16] | Drug recovery ([17]; in the assay text read “0 to 120 hrs” for “120 to 336 hrs”) [%] | Drug recovery ([17]; BLD = below limit of detection) | SMILES
101 | 103 | 1.77 | 3.3 | 1.7 | 77.3 | 4.3 | 7 | tde | tde | 0.9 | 6.7 | 7.7 | 2.5 | 3.3 | metabolite_not_detected | 43.8 | – | Cl.NC[C@H]1OB(O)c2c(OCCC(=O)O)cccc21
– | – | – | – | – | – | – | – | – | – | – | – | – | – | – | – | – | BLD | CC(=O)NC[C@H]1OB(O)c2c(OCCC(=O)O)cccc21
